What all share (type): functional, cell-based
For one experiment, the system named is KB. In words: Cytotoxicity against human KB cells after 3 days by MTT assay. Conditions: 72 h. In short, it runs like this:
(§1)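 Exponential-phase cells seeded at 5 × 10⁴–1 × 10⁵ cells/mL in fresh medium, grown overnight, then treated with compounds dissolved in DMSO at selected concentrations for 3 days. MTT in PBS (10 mg/mL stock) added for 3 h. Formazan dissolved in DMSO and read at 540 nm, with PBS lacking MTT as blank. Inhibition rate taken from averaged OD; IC50 = concentration giving 50% growth inhibition. Coefficients of variation <10%.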

Experiment [1] is described as follows: Cytotoxicity against human CNE2 cells after 3 days by MTT assay. Conditions: CNE-2, 72 h. In short, it runs like this:
as §1
Background: Tetrazolium assays rely on reduction of a dye to a coloured formazan, in cell work by metabolically active cells.

A further experiment deals with MGC-803. In words: Cytotoxicity against human MGC803 cells after 3 days by MTT assay. Conditions: MGC-803, 72 h. The essentials: as §1

Among the data in ChEMBL document CHEMBL1833817, “Synthesis and cytotoxicity of 8-cyano-3-substitutedalkyl-5-methyl-4-methylene-7-methoxy-3,4-dihydropyrido[4,3-d]pyrimidines” (Bioorg Med Chem Lett, 2011) are IC50 values, retold here.

The IC50 is the concentration at which inhibition is half-maximal.

`C=C1c2c(C)nc(OC)c(C#N)c2N=CN1CCCCCC` displayed an IC50 in the experiment with KB of more than 50 µM. Still for that read-out and setting: the value for `COc1nc(C)c2c(C)ncnc2c1C#N` was more than 50 µM. `C=C1c2c(C)nc(OC)c(C#N)c2N=CN1Cc1ccc(C)cc1`: the figures for the IC50 (in the experiment with KB; in experiment [1]; with MGC-803) were 0.48 µM, 150 nM and 590 nM, respectively. `C=C1c2c(C)nc(OC)c(C#N)c2N=CN1Cc1ccco1` yielded an IC50 with KB of more than 50 µM. Turning to `C=C1c2c(C)nc(OC)c(C#N)c2N=CN1Cc1ccc(OC)cc1`, the IC50 in the experiment with KB is 0.67 µM; in experiment [1] it was 180 nM; in the experiment with MGC-803, 670 nM. Turning to `C=C1c2c(C)nc(OC)c(C#N)c2N=CN1CCC`, the IC50 with KB is more than 50 µM. The same measure, in the same setting: the value for `C=C1c2c(C)nc(OC)c(C#N)c2N=CN1Cc1ccccc1` was more than 50 µM; that for `C=C1c2c(C)nc(OC)c(C#N)c2N=CN1Cc1ccc(Cl)cc1` was 20 µM; that for `C=C1c2c(C)nc(OC)c(C#N)c2N=CN1CCc1ccc(Cl)cc1` was more than 50 µM. Still for that read-out and setting: the same measure for `C=C1c2c(C)nc(OC)c(C#N)c2N=CN1Cc1cccc(C)c1`: 37 µM; for `C=C1c2c(C)nc(OC)c(C#N)c2N=CN1CC`: more than 50 µM.
